Compounds with a hit are over-represented: about 2.6% of the library has one in this group of screens.
OX1R antag-1: antagonists of human orexin 1 receptor (OX1R). OX1R-expressing cells, FRET antagonist read-out. inhibition, % at 6.6 µM. 330,000 compounds, 1.8% hits. AID 485270; in the data active means inhibition mostly above about 38%, no sharp cut-off; inactive means mostly below about 40%;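 further: 0% = agonist challenge alone and 100% = reference antagonist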
V1R ag counter: activates human V1a receptor in oxytocin agonist counter-screen; P37288; CHO-V1R cells, Fluo-8 calcium fluorescence, agonist mode; 0% DMSO, 100% 3 nM vasopressin; activation, % at 3 µM; 320,000 compounds, 0.25% hits;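 active means activation above the mean activation of all tested compounds plus 3 SD, per screening run, cut at about 20% in these data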;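 further: signal is peak over basal fluorescence ratio across a 100 second FLIPR read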
Target sequence (P37288 whole entry, looked up): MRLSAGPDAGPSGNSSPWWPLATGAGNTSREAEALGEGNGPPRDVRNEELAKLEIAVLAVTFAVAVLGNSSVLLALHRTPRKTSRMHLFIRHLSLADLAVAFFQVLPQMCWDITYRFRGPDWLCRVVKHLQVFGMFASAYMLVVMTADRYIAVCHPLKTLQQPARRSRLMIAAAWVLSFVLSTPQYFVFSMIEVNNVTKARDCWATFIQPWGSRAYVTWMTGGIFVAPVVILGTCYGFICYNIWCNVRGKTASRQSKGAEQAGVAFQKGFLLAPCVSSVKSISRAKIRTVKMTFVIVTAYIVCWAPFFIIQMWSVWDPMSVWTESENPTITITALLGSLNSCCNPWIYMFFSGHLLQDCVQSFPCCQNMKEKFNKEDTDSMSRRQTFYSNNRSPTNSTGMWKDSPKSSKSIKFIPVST
OXTR ag: agonists of human oxytocin receptor; 320,000 compounds, 0.32% hits; CHO-OTR cells, Fluo-8 calcium fluorescence; normalized: DMSO 0%, oxytocin 100%; activation, % at 3 µM; AID 2435; P30559;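 active means activation above the mean of all tested compounds plus 3 SD, cutoff set per screening run, cut at about 20% in these data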;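 further: peak over basal fluorescence ratio from a 100 s FLIPR kinetic read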
OXTR potentiate: potentiates the human oxytocin receptor response; P30559; activation, % at 3 µM; AID 2445; 320,000 compounds, 0.061% hits; CHO-OTR cells, Fluo-8 calcium fluorescence, potentiator mode; 0% = oxytocin EC15, 100% = EC100;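 active means activation above that plate's cutoff, the mean activation of tested compounds plus 3 SD, cut at about 6.6% in these data, passing the limit was not always enough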;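 further: 100% uses oxytocin at 75 nM as the full agonist control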
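test system = CHO-OTR cells, human receptor | compound = single-point 3.0 µM | schedule = 6 min compound pre-incubation at room temperature, 100 s kinetic read | signal = Fluo-8 no-wash calcium dye fluorescence, excitation 470-495 nm, emission 515-575 nm | repeats = single well per compound, singlicate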
CHO parental Ca: counter-screen for OX1R antagonists: effect in parental CHO cells. AID 463079. inhibition, % at 5.6 µM. parental CHO-K1, ATP-induced calcium, Fluo-8 fluorescence. 330,000 compounds, 0.63% hits;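 active means inhibition above that plate's mean sample inhibition plus 3 SD, cut at about 26% in these data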;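 further: 0% = ATP-challenged DMSO wells and 100% = DMSO wells without ATP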
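material = parental CHO cells | also added = ATP as calcium-mobilizing challenge | dosing = single point at 5.6 µM | detection = intracellular calcium via Fluo-8 no-wash fluorescent dye | read-out = % inhibition | benchmarks = low control ATP plus DMSO, high control DMSO only | repeats = one well per compound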
OX1R antag-2: antagonists of human orexin 1 receptor. O43613. CHO/OX1R cells, Fluo-8 calcium fluorescence, orexin A. inhibition, % at 5 µM. 330,000 compounds, 0.43% hits;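 active means inhibition above its plate's threshold, mean inhibition of all tested compounds on the plate plus 3 SD, cut at about 37% in these data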;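 further: 0% = orexin A challenge wells and 100% = SB-334867-A antagonist wells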
OX1R HTRF confirm: confirmation of human orexin 1 receptor antagonists, HTRF format; shares compounds with OX1R antag-1; OX1R-expressing cells, HTRF antagonist assay; inhibition, % at 6.6 µM; 1,800 compounds, 49% hits; AID 492964; in the data active means inhibition above about 55%;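 further: CHO cells expressing OX1R stimulated with orexin A at about EC80; 0% = agonist challenge alone and 100% = reference antagonist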
CHO-K1 HTRF cnt: counter-screen for OX1R antagonists: effect in parental CHO-K1 cells | inhibition, % at 6.6 µM | HTRF counterscreen | shares compounds with OX1R antag-1 | AID 493232 | 1,800 compounds, 48% hits; in the data active means inhibition above about 17%;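 further: 0% = agonist challenge with vehicle and 100% = vehicle alone without agonist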
Starred values were filed as active, the others as inactive; nt = not tested or not shown; + = active, no number.

SMILES	OX1R antag-1	V1R ag counter	OXTR ag	OXTR potentiate	CHO parental Ca	OX1R antag-2	OX1R HTRF confirm	CHO-K1 HTRF cnt
O=C(N/N=C/c1ccco1)c1cccc(N2Cc3ccccc3C2)c1	16	2	-1	-7	-9	-23	nt	nt
CCOC(=O)c1nnn(-c2ccc([N+](=O)[O-])cc2[N+](=O)[O-])c1C	143*	2	1	-8	-20	-6	46	73*
Nc1ncc(-c2ccc([N+](=O)[O-])cc2)cn1	105*	0	0	-6	-11	-1	39	41*
NC(=S)N/N=C/c1ccc(-c2ccc([N+](=O)[O-])cc2)o1	21	0	-1	-12	-6	-10	nt	nt
CSc1ncccc1C(=O)NCCc1ccccc1F	8	-1	1	8	-8	-13	nt	nt
CN(C)C(=O)CCc1ccc2c3c([nH]c2c1)[C@]1(CCc2ccccc2)[C@@H](C(=O)N2CCCCC2)C[C@H](CC(=O)NCCCn2ccnc2)C(=O)N1CC3	5	nt	nt	nt	-6	-2	nt	nt
O=C(CSc1nnc(-c2ccco2)o1)Nc1c(F)cccc1F	6	1	7	-9	-3	-18	nt	nt
O=C(c1cccc([N+](=O)[O-])c1)N1CCOCC1	15	0	0	-3	11	6	nt	nt
O=C(N/N=C/c1ccccn1)c1cc([N+](=O)[O-])cc([N+](=O)[O-])c1	91*	1	0	-2	13	16	59*	42*
O=C(Nc1ccc(C(=O)O)cc1)Nc1cccc([N+](=O)[O-])c1	18	0	2	0	-11	-14	nt	nt
Cc1ccc(C)c(N(CC(=O)NC(C)(C)C)C(=O)CNC(=O)c2cccs2)c1	115*	1	0	0	-15	-26	14	3
CC(=O)c1ccc(Nc2c([N+](=O)[O-])ccc3nonc23)cc1	6	0	0	-12	3	-8	nt	nt
CCN(CC(=O)Nc1ccc(C(=O)OC)cc1)C1CCCCC1	14	0	-1	-7	-13	-25	nt	nt
CCn1c(=O)cc(OCC(=O)Nc2ccc(OC)c(OC)c2)c2ccccc21	82*	1	0	-6	-6	-11	21	4
O=[N+]([O-])c1cc(-c2nc(-c3ccncc3)no2)cc([N+](=O)[O-])c1	78*	-1	-1	-5	0	-31	72*	63*
CC(=O)Nc1cccc(NC(=O)c2ccco2)c1	7	0	1	0	-6	17	nt	nt
O=[N+]([O-])c1ccc(S(=O)(=O)NCC(c2cccnc2)N2CCc3ccccc32)cc1 (stereo not given)	20	-1	-1	-11	-21	-36	nt	nt
Cc1c(Nc2ccc3nonc3c2[N+](=O)[O-])c(=O)n(-c2ccccc2)n1C	195*	0	0	-6	-18	-32	53	87*
O=[N+]([O-])c1ccc(C[n+]2cccc3ccc4cccnc4c32)cc1	137*	1	0	-12	-13	0	45	56*
Cn1ncc(Br)c1C(=O)N1CCCCCC1	2	0	0	-1	4	11	nt	nt
CCOC(=O)C(=O)N=Nc1c(O)[nH]c2ccccc12	91*	1	0	-6	2	-1	46	53*
Fc1ccc(-c2cn3cc(C(F)(F)F)cc(Cl)c3n2)cc1	16	-1	-2	-1	-13	-15	nt	nt
CCOC(=O)N1CCN(c2cc(NCCO)c([N+](=O)[O-])c3nonc23)CC1	20	0	1	2	-4	-16	nt	nt
O=[N+]([O-])c1ccc(-n2cccn2)c(-c2nn[nH]n2)c1	108*	1	1	-11	-14	-13	37	54*
COc1ccc(C2OC3=C(Nc4cc(C)c(C)cc4N3)C2=O)cc1 (stereo not given)	21	3	0	-13	-7	-19	nt	nt
SMILES	OX1R antag-1	V1R ag counter	OXTR ag	OXTR potentiate	CHO parental Ca	OX1R antag-2	OX1R HTRF confirm	CHO-K1 HTRF cnt
COc1cc(C(=O)OCC(=O)Nc2nnc(-c3ccccc3)o2)cc(OC)c1OC	33	-1	-2	-5	7	-10	nt	nt
Cc1ccc(C(=O)NC(=S)NCc2ccccc2)cc1	11	-1	-2	-4	-13	-25	nt	nt
N#CC1=C(N)Oc2c(oc(CO)cc2=O)C1c1cccs1 (stereo not given)	77*	3	0	-8	-11	-11	18	22*
c1ccc(CCn2c(SCc3ccccc3)nnc2-c2ccncc2)cc1	101*	1	2	-3	-22	-33	15	-3
Cc1cc(C)nc(-n2nc(C)c(Br)c2Nc2ccc(Br)cc2)n1	11	-2	-2	-4	-24	-39	nt	nt
O=C(O)c1cccc(Nc2ccc3nonc3c2[N+](=O)[O-])c1	92*	0	2	6	2	-3	58*	97*
Cc1ccc(S(=O)(=O)N2CCCCC2C(=O)Nc2ccc(N(C)C)cc2)cc1 (stereo not given)	10	1	-1	-7	-24	-33	nt	nt
O=C1CSC(=S)N1/N=C/c1ccc(O)c(O)c1O	84*	0	1	-1	-3	-2	16	-4
COc1ccc(-c2csc(NC(=O)COc3ccc(N(C)S(=O)(=O)c4ccc(C)cc4)cc3)n2)cc1	24	1	-1	-7	-5	-2	nt	nt
N#C/C(=N\Nc1ccc(Cl)cc1)C(=N)N1CCCCC1	77*	7	6	-21	17	-23	18	11
Cc1ccc(CN2CC(C(=O)Nc3ncccc3C)CC2=O)cc1 (stereo not given)	12	0	0	-9	-4	-9	nt	nt
COc1ccc(S(=O)(=O)Nc2ccc(Cc3ccncc3)cc2)cc1OC	23	10	11	-9	16	-3	nt	nt
N#CC1=C(N)Oc2cc(O)ccc2C1c1ccncc1 (stereo not given)	111*	6	4	-1	-8	2	13	-6
Cc1sc2ncnc(N3CCN(S(=O)(=O)c4ccc(Br)cc4)CC3)c2c1C	21	2	2	-4	-19	-23	nt	nt
NC(=O)c1c(NC(=O)c2ccccc2)sc2c1CCC2	89*	0	-2	-12	-20	14	84*	3
COc1ccc(C(=O)C[n+]2ccc(-c3nnc4n3CCC4)cc2)cc1	85*	0	-2	-7	-4	-8	64*	50*
COc1ccc(CCn2c(=N)c(C(=O)NC3CCCCC3)cc3c(=O)n4ccccc4nc32)cc1	13	-1	-1	-5	-16	-25	nt	nt

Screening results: PubChem, The Scripps Research Institute Molecular Screening Center
